Assay results reported in ChEMBL document CHEMBL1144014, “Protein phosphatase inhibitory activity of tautomycin photoaffinity probes evaluated at femto-molar level” (Bioorg Med Chem, 2008).

Target: Serine/threonine-protein phosphatase PP1-gamma catalytic subunit (Homo sapiens, UniProt P36873)
Assay: Inhibition of PP1gamma by firefly bioluminescence assay
How it was run: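 Recombinant PP1c (E. coli-expressed), concentration set by titration, diluted to 40 nM in Tris–HCl (pH 8.43) with 0.15% BSA and 4.0 mM DTT (DTT omitted for disulfide-containing probes). Inhibitor diacid (0–40 µM stock dilutions; 0–10 µM in assay) premixed with enzyme. Luciferin phosphate (40 µM, 5 µL) is added. After 6 min, released luciferin is read on an immobilized-luciferase column with photon counting, in triplicate. Ki is fitted with a tight-binding model.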

Chain of Serine/threonine-protein phosphatase PP1-gamma catalytic subunit (P36873 whole entry): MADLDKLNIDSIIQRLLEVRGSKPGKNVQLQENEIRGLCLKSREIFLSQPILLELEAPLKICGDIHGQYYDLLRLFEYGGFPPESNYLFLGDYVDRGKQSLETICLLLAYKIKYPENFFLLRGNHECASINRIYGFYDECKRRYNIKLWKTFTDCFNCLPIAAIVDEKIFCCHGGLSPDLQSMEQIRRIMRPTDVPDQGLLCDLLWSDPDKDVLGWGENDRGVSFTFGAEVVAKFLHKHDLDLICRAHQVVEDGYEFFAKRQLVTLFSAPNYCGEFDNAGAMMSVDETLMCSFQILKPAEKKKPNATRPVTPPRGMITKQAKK

| SMILES | Ki |
| --- | --- |
| CO[C@@H]([C@H](O)CC(=O)[C@@H](C)[C@@H](O)CC[C@@H](C)[C@@H]1O[C@]2(CC[C@@H](C)[C@H](CC[C@H](C)/C(C)=N/OCC(=O)Nc3cccc(C(=O)c4ccccc4)c3)O2)CC[C@@H]1C)[C@H](OC(=O)C[C@@H](O)/C(C(=O)O)=C(\C)C(=O)O)C(C)C | 8 nM |
| CO[C@@H]([C@H](O)CC(=O)[C@@H](C)[C@@H](O)CC[C@@H](C)[C@@H]1O[C@]2(CC[C@@H](C)[C@H](CC[C@H](C)/C(C)=N\OCC(=O)NCCNC(=O)c3ccc(F)c(N=[N+]=[N-])c3)O2)CC[C@@H]1C)[C@H](OC(=O)C[C@@H](O)/C(C(=O)O)=C(\C)C(=O)O)C(C)C | 8.4 nM |
| CO[C@@H]([C@H](O)CC(=O)[C@@H](C)[C@@H](O)CC[C@@H](C)[C@@H]1O[C@]2(CC[C@@H](C)[C@H](CC[C@H](C)/C(C)=N/OCC(=O)NCCSSCCNC(=O)c3ccc(F)c(N=[N+]=[N-])c3)O2)CC[C@@H]1C)[C@H](OC(=O)C[C@@H](O)/C(C(=O)O)=C(\C)C(=O)O)C(C)C | 19.6 nM |
| COc1cc(C2(C(F)(F)F)N=N2)ccc1C(=O)NCCNC(=O)CO/N=C(/C)[C@@H](C)CC[C@@H]1O[C@@]2(CC[C@H]1C)CC[C@H](C)[C@H]([C@H](C)CC[C@H](O)[C@H](C)C(=O)C[C@@H](O)[C@H](OC)[C@H](OC(=O)C[C@@H](O)/C(C(=O)O)=C(\C)C(=O)O)C(C)C)O2 | 49.7 nM |
| CO[C@@H]([C@H](O)CC(=O)[C@@H](C)[C@@H](O)CC[C@@H](C)[C@@H]1O[C@]2(CC[C@@H](C)[C@H](CC[C@H](C)/C(C)=N\OCC(=O)NCCSSCCNC(=O)c3ccc(F)c(N=[N+]=[N-])c3)O2)CC[C@@H]1C)[C@H](OC(=O)C[C@@H](O)/C(C(=O)O)=C(\C)C(=O)O)C(C)C | 23.9 nM |
| CO[C@@H]([C@H](O)CC(=O)[C@@H](C)[C@@H](O)CC[C@@H](C)[C@@H]1O[C@]2(CC[C@@H](C)[C@H](CC[C@H](C)/C(C)=N/OCC(=O)NCCCNC(=O)c3ccc(F)c(N=[N+]=[N-])c3)O2)CC[C@@H]1C)[C@H](OC(=O)C[C@@H](O)/C(C(=O)O)=C(\C)C(=O)O)C(C)C | 3.4 nM |
| COc1cc(C2(C(F)(F)F)N=N2)ccc1C(=O)NCCNC(=O)CO/N=C(\C)[C@@H](C)CC[C@@H]1O[C@@]2(CC[C@H]1C)CC[C@H](C)[C@H]([C@H](C)CC[C@H](O)[C@H](C)C(=O)C[C@@H](O)[C@H](OC)[C@H](OC(=O)C[C@@H](O)/C(C(=O)O)=C(\C)C(=O)O)C(C)C)O2 | 213 nM |
| CO[C@@H]([C@H](O)CC(=O)[C@@H](C)[C@@H](O)CC[C@@H](C)[C@@H]1O[C@]2(CC[C@@H](C)[C@H](CC[C@H](C)/C(C)=N\OCC(=O)Nc3cccc(C(=O)c4ccccc4)c3)O2)CC[C@@H]1C)[C@H](OC(=O)C[C@@H](O)/C(C(=O)O)=C(\C)C(=O)O)C(C)C | 32.5 nM |
| CO[C@@H]([C@H](O)CC(=O)[C@@H](C)[C@@H](O)CC[C@@H](C)[C@@H]1O[C@]2(CC[C@@H](C)[C@H](CC[C@H](C)C(C)=O)O2)CC[C@@H]1C)[C@H](OC(=O)C[C@@H](O)/C(C(=O)O)=C(\C)C(=O)O)C(C)C [TAUTOMYCIN DIACID] | 4.5 nM |
| CO[C@@H]([C@H](O)CC(=O)[C@@H](C)[C@@H](O)CC[C@@H](C)[C@@H]1O[C@]2(CC[C@@H](C)[C@H](CC[C@H](C)/C(C)=N/OCC(=O)NCCNC(=O)c3ccc(F)c(N=[N+]=[N-])c3)O2)CC[C@@H]1C)[C@H](OC(=O)C[C@@H](O)/C(C(=O)O)=C(\C)C(=O)O)C(C)C | 17.3 nM |
